In article PMC3268775 (Journal of the American Chemical Society, 2012):
Positions count from the first letter of the chain named. Numbered stars: 1 amine (or outer) side, 2 acyl side, 3 side chain; on linkers, the order of the positions; unused ones are H or OH. Square brackets hold non-standard residues; d marks the D form. Peptide text beside a SMILES is read from it. * marks the point of attachment. Isonicotinoyl(2-(4-Me-2-Py)) = Cc1ccnc(-c2cc(C(=O)*)ccn2)c1; X1 = O=C([C@H](Cc1c(F)cc(O)c(F)c1F)N[*:1])[*:2]

Assays:
[1] = [Re^I]* emission lifetime of peptide in solution; format: physicochemical
Method in brief: (§1)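 Time-resolved [Re] emission, monitored at 610 nm. Samples held 10 μM Re-labelled test peptide, 200 μM Ru(NH3)6Cl3, 1 mM CDP and 3 mM ATP in 50 mM sodium borate, pH 8.3, 15 mM MgSO4, 5% glycerol. For the bound state, 20 μM His6-tagged E. coli α2 mutant was added. Samples were equilibrated 3 min at 23 °C and measured while flowing. Lifetimes came from weighted least-squares fits of averaged traces.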

Y731F-α2 [2] = biological target: T1, Y731F-α2 (Escherichia coli, UniProt P00452, Y731F); assay: [Re^I]* emission lifetime of peptide bound to Y731F-α2; format: binding; details: 10 μM peptide, 20 μM α2, pH 8.3
T1 sequence (P00452 1-761 Y731F): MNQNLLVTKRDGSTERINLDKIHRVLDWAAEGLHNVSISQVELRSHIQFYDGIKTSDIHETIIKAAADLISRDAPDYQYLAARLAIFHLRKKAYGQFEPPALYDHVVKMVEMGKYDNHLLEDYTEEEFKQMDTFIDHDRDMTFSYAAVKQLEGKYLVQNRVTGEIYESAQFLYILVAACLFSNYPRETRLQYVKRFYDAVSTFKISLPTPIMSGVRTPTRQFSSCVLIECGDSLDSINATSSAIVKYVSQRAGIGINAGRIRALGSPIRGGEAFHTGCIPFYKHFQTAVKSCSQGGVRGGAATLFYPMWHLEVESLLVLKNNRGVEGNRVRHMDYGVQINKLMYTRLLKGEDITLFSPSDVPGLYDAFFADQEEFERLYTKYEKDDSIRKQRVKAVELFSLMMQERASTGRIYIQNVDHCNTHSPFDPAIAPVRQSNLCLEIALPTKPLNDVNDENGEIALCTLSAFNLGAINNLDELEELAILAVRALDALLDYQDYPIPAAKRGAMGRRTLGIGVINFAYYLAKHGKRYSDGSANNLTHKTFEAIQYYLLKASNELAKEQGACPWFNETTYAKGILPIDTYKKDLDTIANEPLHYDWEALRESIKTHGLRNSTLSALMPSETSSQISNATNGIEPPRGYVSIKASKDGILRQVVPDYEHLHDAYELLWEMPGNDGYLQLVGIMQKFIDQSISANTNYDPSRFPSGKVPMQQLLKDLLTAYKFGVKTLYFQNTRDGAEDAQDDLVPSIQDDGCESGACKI
Method in brief: as §1

[3] = Flash-quench transient absorption: •F3Y radical of free peptide; format: physicochemical
Method in brief: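 Free Re-labelled test peptide (50 μM) with 1 mM Ru(NH3)6Cl3 flash quencher, 1 mM CDP and 3 mM ATP in 50 mM borate, pH 8.3, 15 mM MgSO4, 5% glycerol. Samples were equilibrated 3 min at 23 °C and flowed through the cuvette, then excited with a 7 ns 355 nm pulse. Spectra averaged three data sets with FFT noise filtering. Kinetic traces were fitted by weighted least squares; errors are one SD.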

Y731F-α2 [4] = biological target: T1, Y731F-α2; assay: Flash-quench transient absorption: •F3Y radical in presence of Y731F-α2; format: biochemical
wt-α2 = biological target: T2, wt-α2 (Escherichia coli, UniProt P00452); assay: Flash-quench transient absorption: •F3Y radical in presence of wt-α2; format: biochemical
T2 sequence (P00452 1-761): T1 sequence (P00452 1-761 Y731F) with F731Y

## CC[C@H](C)[C@H](NC(=O)[C@H](CCC(N)=O)NC(=O)CNC(=O)[C@@H](NC(=O)[C@H](CC(C)C)NC(=O)[C@H](Cc1c(F)cc(O)c(F)c1F)NC(=O)c1ccnc(-c2cc(C)ccn2)c1)C(C)C)C(=O)N[C@@H](CC(=O)O)C(=O)N[C@@H](CO)C(=O)N[C@@H](CCC(=O)O)C(=O)N[C@H](C(=O)N[C@@H](CC(=O)O)C(=O)N[C@H](C(=O)N[C@@H](CC(=O)O)C(=O)N[C@@H](CC(=O)O)C(=O)N[C@@H](CC(C)C)C(=O)N[C@@H](CO)C(=O)N[C@@H](CC(N)=O)C(=O)N[C@@H](Cc1ccccc1)C(=O)N[C@@H](CCC(N)=O)C(=O)N[C@@H](CC(C)C)C(=O)O)[C@@H](C)O)C(C)C [[Re]–F3Y–βC19] ({Isonicotinoyl(2-(4-Me-2-Py))}-[X1]LVGQIDSEVDTDDLSNFQL-OH; N-terminus and C-terminus assumed)
[1]; pH 8.3, 22 ns component
  [Re^I]* emission decay, contribution of short component: 81%
[1]; pH 8.3, 58 ns component
  [Re^I]* emission decay, contribution of long component: 19%
[1]; pH 8.3, biphasic, [Re^I]* unchanged by proximal F3Y
  [Re^I]* emission lifetime, long component: 58 ns
[1]; pH 8.3, biphasic, quenching by deprotonated F3Y−
  [Re^I]* emission lifetime, short component: 22 ns
Y731F-α2 [2]
  [Re^I]* emission lifetime, "on" state: 29 ns
[3]; flash quench, 20 mol equiv Ru(NH3)6Cl3, λdet 425 nm
  fast time component, recombination of charge-separated state: 100 ns
[3]; free peptide, 395 nm, monoexponential, 50 μM peptide, 1 mM Ru(NH3)6Cl3, 1 mM CDP, 3 mM ATP, 15 mM MgSO4, 5% glycerol, 50 mM borate pH 8.3, average of 3–6 data sets
  •F3Y lifetime τ395: 14.7 ± 0.2 μs
[3]; free peptide, 410 nm, monoexponential, 50 μM peptide, 1 mM Ru(NH3)6Cl3, borate pH 8.3, average of 3–6 data sets
  •F3Y lifetime τ410: 13.5 ± 0.2 μs
[3]; free peptide, 425 nm, monoexponential, 50 μM peptide, 1 mM Ru(NH3)6Cl3, borate pH 8.3, average of 3–6 data sets
  •F3Y lifetime τ425: 14.5 ± 0.4 μs
[3]; optimized flash-quench system, 20 mol equiv Ru(NH3)6Cl3, calculated, see SI
  photochemical yield of •F3Y formation: 4.9%
Y731F-α2 [4]; Y731F-α2
  radical lifetime change / radical injection (in words): cannot competently inject the radical into α2
Y731F-α2 [4]; Y731F-α2, 410 nm, monoexponential, 50 μM peptide, 100 μM α2, pH 8.3
  •F3Y lifetime τ410: 14.2 ± 0.2 μs
Y731F-α2 [4]; Y731F-α2, 425 nm, monoexponential, 50 μM peptide, 100 μM α2, pH 8.3
  •F3Y lifetime τ425: 16.5 ± 0.4 μs
Y731F-α2 [4]; Y731F-α2, from amplitude of the •F3Y lifetime
  portion of peptide N-terminus in the "on" conformer: 20–30%
Y731F-α2 [4]; Y731F-α2, listed as [Re]–•F3Y–βC19
  radical lifetime change / radical injection (in words): no significant change in radical lifetime
wt-α2; wt-α2
  •F3Y radical decay profile (in words): biexponential decay owing to the contribution of a significantly shorter lifetime component
wt-α2; wt-α2, Eq. 1: kox = 1/τon − 1/τoff
  injection rate: (3 ± 2) × 10^5 s^−1
wt-α2; wt-α2, averaged across wavelengths
  •F3Y lifetime, short phase: 3.0 ± 1.4 μs
wt-α2; wt-α2, averaged across wavelengths, 50 μM peptide, 100 μM α2, 1 mM Ru(NH3)6Cl3, 1 mM CDP, 3 mM ATP, borate pH 8.3
  •F3Y lifetime, long phase: 15.4 ± 0.5 μs
